Assay results reported in ChEMBL document CHEMBL4689842, “EUbOPEN Chemogenomics Library wave 1” (2021).

Experiments:
Assay type in all cases: toxicity, cell-based
[1] = system: HEK-293T; test: Incucyte cell viability with HEK293T; conditions: human, 10 µM, compound concentration 10 uM; note: filed as whole numbers so only -1 and 0 and 1 occur
[2] = system: U2OS; test: Incucyte cell viability with U2OS; conditions: human, 10 µM, compound concentration 10 uM; note: filed as whole numbers so only -1 and 0 and 1 occur
[3] = system: Fibroblast; test: Multiplex assay against human fibroblast
Procedure, shortened: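 At seeding, live cells were stained with Hoechst33342, BioTracker Green Microtubule Cytoskeleton Dye, MitoTracker Red and Annexin V Alexa Fluor 680. After compound addition they were imaged on a CQ1 microscope at 37°C and 5% CO2, and CellPathfinder machine-learning gating sorted them into Hoechst high-intensity objects or normal cells, with normal cells further split into healthy, pyknosed or fragmented nuclei and pyknosed cells into mitotic or apoptotic. Tubulin, mitochondrial-mass and membrane-permeability phenotypes are given as per cents of cells with healthy nuclei.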

[4] = system: Fibroblast; test: Incucyte cell viability with human fibroblast; conditions: 10 µM, compound concentration 10 uM; note: filed as whole numbers so only -1 and 0 and 1 occur
[5] = 6 h, replicate number 1, timepoint 6 hours
[6] = 12 h, replicate number 1, timepoint 12 hours
[7] = 18 h, replicate number 1, timepoint 18 hours
[8] = 24 h, replicate number 1, timepoint 24 hours
[9] = 12 h, 1 µM, compound concentration 1 uM, replicate 1
[10] = 12 h, 1 µM, compound concentration 1 uM, replicate 2
[11] = 12 h, 10 µM, compound concentration 10 uM, replicate 1
[12] = 12 h, 10 µM, compound concentration 10 uM, replicate 2
[13] = 24 h, 1 µM, compound concentration 1 uM, replicate 1
[14] = 24 h, 1 µM, compound concentration 1 uM, replicate 2
[15] = 24 h, 10 µM, compound concentration 10 uM, replicate 1
[16] = 24 h, 10 µM, compound concentration 10 uM, replicate 2
[17] = 48 h, 1 µM, compound concentration 1 uM, replicate 1
[18] = 48 h, 1 µM, compound concentration 1 uM, replicate 2
[19] = 48 h, 10 µM, compound concentration 10 uM, replicate 1
[20] = 48 h, 10 µM, compound concentration 10 uM, replicate 2

For `Cl.NC[C@@H]1O[C@H](C23CC4CC(CC(C4)C2)C3)Cc2c1ccc(O)c2O`, the “Growth Rate” value ([1]; 0 h, replicate number 2, timepoint 0 hours) was 1, the “Growth Rate” value [1, 5] was 0 and the “Growth Rate” value [1, 6] was 0. The “Growth Rate” value [1, 7] was 0, the “Growth Rate” value [1, 8] was 0 and the “Growth Rate” value [2, 5] was 0. For the same compound, the “Growth Rate” value [2, 6] was 0, the “Growth Rate” value [2, 7] was 0 and the “Growth Rate” value [2, 8] was 0. The “Population Apoptotic (%)” value [3, 9] was 60%, the “Population Fragmented Nuclei (%)” value [3, 9] was 28% and the “Population Healthy Nuclei (%)” value [3, 9] was 51%. For the same compound, the “Population Hoechst High Intensity Objects (%)” value [3, 9] was 12%, the “Population Membrane Permeable-Phenotype (%)” value [3, 9] was 16% and the “Population Mitochondria Different-Phenotype (%)” value [3, 9] was 1%. For the same compound, the “Population Mitotic Cells (%)” value [3, 9] was 40%, the “Population Normal (%)” value [3, 9] was 87% and the “Population Pyknosed Nuclei (%)” value [3, 9] was 20%. The “Population Tubulin-Different-Phenotype (%)” value [3, 9] was 24%, the “Total Cell Count” value [3, 9] was 171 and the “Population Apoptotic (%)” value [3, 10] was 0%. The “Population Fragmented Nuclei (%)” value [3, 10] was 6%, the “Population Healthy Nuclei (%)” value [3, 10] was 91% and the “Population Hoechst High Intensity Objects (%)” value [3, 10] was 3%. For the same compound, the “Population Membrane Permeable-Phenotype (%)” value [3, 10] was 2%, the “Population Mitochondria Different-Phenotype (%)” value [3, 10] was 9% and the “Population Mitotic Cells (%)” value [3, 10] was 100%. The “Population Normal (%)” value [3, 10] was 96%, the “Population Pyknosed Nuclei (%)” value [3, 10] was 2% and the “Population Tubulin-Different-Phenotype (%)” value [3, 10] was 10%. For the same compound, the “Total Cell Count” value [3, 10] was 95, the “Population Apoptotic (%)” value [3, 11] was 44% and the “Population Fragmented Nuclei (%)” value [3, 11] was 29%. For the same compound, the “Population Healthy Nuclei (%)” value [3, 11] was 42%, the “Population Hoechst High Intensity Objects (%)” value [3, 11] was 15% and the “Population Membrane Permeable-Phenotype (%)” value [3, 11] was 8%. The “Population Mitochondria Different-Phenotype (%)” value [3, 11] was 9%, the “Population Mitotic Cells (%)” value [3, 11] was 55% and the “Population Normal (%)” value [3, 11] was 84%. The “Population Pyknosed Nuclei (%)” value [3, 11] was 28%, the “Population Tubulin-Different-Phenotype (%)” value [3, 11] was 46% and the “Total Cell Count” value [3, 11] was 205. The “Population Apoptotic (%)” value [3, 12] was 52%, the “Population Fragmented Nuclei (%)” value [3, 12] was 39% and the “Population Healthy Nuclei (%)” value [3, 12] was 32%. The “Population Hoechst High Intensity Objects (%)” value [3, 12] was 10%, the “Population Membrane Permeable-Phenotype (%)” value [3, 12] was 9% and the “Population Mitochondria Different-Phenotype (%)” value [3, 12] was 22%. The “Population Mitotic Cells (%)” value [3, 12] was 47%, the “Population Normal (%)” value [3, 12] was 89% and the “Population Pyknosed Nuclei (%)” value [3, 12] was 27%. The “Population Tubulin-Different-Phenotype (%)” value [3, 12] was 27%, the “Total Cell Count” value [3, 12] was 76 and the “Population Apoptotic (%)” value [3, 13] was 50%. The “Population Fragmented Nuclei (%)” value [3, 13] was 32%, the “Population Healthy Nuclei (%)” value [3, 13] was 55% and the “Population Hoechst High Intensity Objects (%)” value [3, 13] was 14%. For the same compound, the “Population Membrane Permeable-Phenotype (%)” value [3, 13] was 14%, the “Population Mitochondria Different-Phenotype (%)” value [3, 13] was 0% and the “Population Mitotic Cells (%)” value [3, 13] was 50%. The “Population Normal (%)” value [3, 13] was 85%, the “Population Pyknosed Nuclei (%)” value [3, 13] was 12% and the “Population Tubulin-Different-Phenotype (%)” value [3, 13] was 26%. The “Total Cell Count” value [3, 13] was 213, the “Population Apoptotic (%)” value [3, 14] was 42% and the “Population Fragmented Nuclei (%)” value [3, 14] was 8%. For the same compound, the “Population Healthy Nuclei (%)” value [3, 14] was 85%, the “Population Hoechst High Intensity Objects (%)” value [3, 14] was 2% and the “Population Membrane Permeable-Phenotype (%)” value [3, 14] was 5%. The “Population Mitochondria Different-Phenotype (%)” value [3, 14] was 10%, the “Population Mitotic Cells (%)” value [3, 14] was 57% and the “Population Normal (%)” value [3, 14] was 97%. The “Population Pyknosed Nuclei (%)” value [3, 14] was 6%, the “Population Tubulin-Different-Phenotype (%)” value [3, 14] was 12% and the “Total Cell Count” value [3, 14] was 114. The “Population Apoptotic (%)” value [3, 15] was 58%, the “Population Fragmented Nuclei (%)” value [3, 15] was 17% and the “Population Healthy Nuclei (%)” value [3, 15] was 52%. For the same compound, the “Population Hoechst High Intensity Objects (%)” value [3, 15] was 29%, the “Population Membrane Permeable-Phenotype (%)” value [3, 15] was 5% and the “Population Mitochondria Different-Phenotype (%)” value [3, 15] was 16%. The “Population Mitotic Cells (%)” value [3, 15] was 41%, the “Population Normal (%)” value [3, 15] was 70% and the “Population Pyknosed Nuclei (%)” value [3, 15] was 30%. For the same compound, the “Population Tubulin-Different-Phenotype (%)” value [3, 15] was 50%, the “Total Cell Count” value [3, 15] was 181 and the “Population Apoptotic (%)” value [3, 16] was 92%. The “Population Fragmented Nuclei (%)” value [3, 16] was 50%, the “Population Healthy Nuclei (%)” value [3, 16] was 29% and the “Population Hoechst High Intensity Objects (%)” value [3, 16] was 18%. The “Population Membrane Permeable-Phenotype (%)” value [3, 16] was 26%, the “Population Mitochondria Different-Phenotype (%)” value [3, 16] was 26% and the “Population Mitotic Cells (%)” value [3, 16] was 7%. For the same compound, the “Population Normal (%)” value [3, 16] was 81%, the “Population Pyknosed Nuclei (%)” value [3, 16] was 20% and the “Population Tubulin-Different-Phenotype (%)” value [3, 16] was 26%. The “Total Cell Count” value [3, 16] was 80, the “Population Apoptotic (%)” value [3, 17] was 87% and the “Population Fragmented Nuclei (%)” value [3, 17] was 36%. For the same compound, the “Population Healthy Nuclei (%)” value [3, 17] was 59%, the “Population Hoechst High Intensity Objects (%)” value [3, 17] was 11% and the “Population Membrane Permeable-Phenotype (%)” value [3, 17] was 10%. The “Population Mitotic Cells (%)” value [3, 17] was 12%, the “Population Normal (%)” value [3, 17] was 88% and the “Population Pyknosed Nuclei (%)” value [3, 17] was 4%. The “Population Tubulin-Different-Phenotype (%)” value [3, 17] was 13%, the “Total Cell Count” value [3, 17] was 212 and the “Population Apoptotic (%)” value [3, 18] was 100%. The “Population Fragmented Nuclei (%)” value [3, 18] was 21%, the “Population Healthy Nuclei (%)” value [3, 18] was 77% and the “Population Hoechst High Intensity Objects (%)” value [3, 18] was 10%. The “Population Membrane Permeable-Phenotype (%)” value [3, 18] was 16%, the “Population Mitochondria Different-Phenotype (%)” value [3, 18] was 0% and the “Population Mitotic Cells (%)” value [3, 18] was 0%. For the same compound, the “Population Normal (%)” value [3, 18] was 89%, the “Population Pyknosed Nuclei (%)” value [3, 18] was 0% and the “Population Tubulin-Different-Phenotype (%)” value [3, 18] was 21%. The “Total Cell Count” value [3, 18] was 114, the “Population Apoptotic (%)” value [3, 19] was 66% and the “Population Fragmented Nuclei (%)” value [3, 19] was 32%. For the same compound, the “Population Healthy Nuclei (%)” value [3, 19] was 43%, the “Population Hoechst High Intensity Objects (%)” value [3, 19] was 24% and the “Population Membrane Permeable-Phenotype (%)” value [3, 19] was 50%. The “Population Mitochondria Different-Phenotype (%)” value [3, 19] was 5%, the “Population Mitotic Cells (%)” value [3, 19] was 33% and the “Population Normal (%)” value [3, 19] was 75%. For the same compound, the “Population Pyknosed Nuclei (%)” value [3, 19] was 23%, the “Population Tubulin-Different-Phenotype (%)” value [3, 19] was 46% and the “Total Cell Count” value [3, 19] was 169. For the same compound, the “Population Apoptotic (%)” value [3, 20] was 100%, the “Population Fragmented Nuclei (%)” value [3, 20] was 50% and the “Population Healthy Nuclei (%)” value [3, 20] was 48%. For the same compound, the “Population Hoechst High Intensity Objects (%)” value [3, 20] was 17%, the “Population Membrane Permeable-Phenotype (%)” value [3, 20] was 14% and the “Population Mitochondria Different-Phenotype (%)” value [3, 20] was 1%. For the same compound, the “Population Mitotic Cells (%)” value [3, 20] was 0%, the “Population Normal (%)” value [3, 20] was 82% and the “Population Pyknosed Nuclei (%)” value [3, 20] was 1%. The “Population Tubulin-Different-Phenotype (%)” value [3, 20] was 43%, the “Total Cell Count” value [3, 20] was 236 and the “Growth Rate” value [4, 5] was 0. For the same compound, the “Growth Rate” value [4, 6] was 0, the “Growth Rate” value [4, 7] was 0 and the “Growth Rate” value [4, 8] was 0.
